Test results reported in ChEMBL document CHEMBL4513216, “Probing the Open Global Health Chemical Diversity Library for Multistage-Active Starting Points for Next-Generation Antimalarials” (ACS Infect Dis, 2020).

Assay: Toxicity liver stage against HepG2, at 10uM
Type: cell-based
Design: test concentration 10 uM, cell line HepG2-A16-CD81EGFP
Details: human, HepG2-A16-CD81EGFP cells; read-out: INHIBITION
Summary of the method: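 Uninfected HepG2-A16-CD81EGFP cells, 3 × 10^3 per well, 1536-well, plated on prespotted compound at 10 μM final, parasite-free screening media added to match infected plates; puromycin 10 μM positive, DMSO 0.5% negative; run in parallel with 48 h PbLuc assay at 37 °C, 5% CO2; viability by CellTiter-Glo luminescence, normalized to controls.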

Compound | cytotoxicity at 10 µM [%]
CCOC(=O)C1CCCCN1Cc1c[nH]nc1-c1ccc(F)cc1F (stereo unspecified) | -0.545
Cc1ccn(CCC(=O)NCc2ccc(C)o2)n1 | -2.96
COC(=O)CC(c1cccs1)c1oc(C)cc(=O)c1O (stereo unspecified) | 2.99
Cc1ccccc1OCC(=O)NCC(c1ccc(N(C)C)cc1)N(C)C (stereo unspecified) | -30.2
CC(C)NC(=O)Cn1cc(OCc2ccc(F)cc2)c(=O)cc1CO | 4.74
COc1cccc(CNC(=O)NC2(c3nc(C)no3)CCCCC2)c1 | 4.04
O=C(c1cnccn1)N1CCC(Oc2ncccc2Cl)CC1 | 0.566
O=c1[nH]nc2c(S(=O)(=O)N3CCOCC3)cccn12 | -1.7
CC(CC(=O)O)CC(=O)Nc1sc2c(c1C(N)=O)CCc1ccccc1-2 (stereo unspecified) | 8.26
COC(=O)CC(c1ccc(OC)c(OC)c1)c1oc(C)cc(=O)c1O (stereo unspecified) | 16.8
CC1CCCN(C(=O)c2ccn(COc3ccccc3)n2)C1 (stereo unspecified) | 9.43
CCCc1nc(NCCCn2cccn2)c2c(n1)c(C)nn2CC | 7.88
CCn1nc(C)c(NC(=O)c2nnn(Cc3ccccc3)c2OC)c1C | 13.9
CC(=O)N1CCCC1CCc1ccnc(-c2cncnc2)c1 (stereo unspecified) | 1.24
CCn1c(C)nc2cc(NC(=O)CC3CCCCO3)ccc21 (stereo unspecified) | 5.36
O=C1NCc2ccccc2CC12CCCN(CCCc1ccccc1)C2 (stereo unspecified) | 10.3
O=C(c1ccc(Cl)cc1)N1CCC(N2CCCCC2=O)CC1 | 7.3
COc1cc(CNc2nc(C3CC3)no2)cc(OC)c1OC | -0.291
Cn1c(CS(=O)(=O)Cc2cccc(Cl)c2)cc(=O)n(C)c1=O | 8.17
CC(C)(C)C(=O)N1CCCN(c2ncnc3nc(N)ccc23)CC1 | 3.39
CCOC1CCN(C(=O)NCc2ccc(C(=O)N(C)C(C)C)cc2)CC1 | -6.55
CCN1CCC(NC(=O)N(C)Cc2csc3ccccc23)CC1 | -45
CC(C)Oc1ccccc1CNC(=O)N(C)CC(F)F | -41.5

Compound | cytotoxicity at 10 µM [%]
CCS(=O)(=O)N1CCc2c(cccc2NCc2ncc[nH]2)C1 | -42.9
NC(=O)N1CCCC(C(=O)NCCOc2ccc(F)c(F)c2)C1 (stereo unspecified) | 2.94
O=C(c1c(F)cccc1Br)N1CCCOCC1 | 6.69
CCN(Cc1ccc2c(c1)OCO2)c1ncc(S(N)(=O)=O)s1 | 8.14
CC(=O)N1CCN(CC(=O)NCCCN(C)c2ccccc2)CC1 | 8.21
COc1cc2nc(NCc3ccc(C)nc3)nc(N)c2cc1OC | 2.94
CN(C)c1cc(C(=O)NC2(c3cccc(F)c3)CCOCC2)ccn1 | -1.31
O=C(NCCCO)Nc1cccc(I)c1 | -6.1
Cc1cc(C)n(CCC(=O)OCC(=O)N2CCc3sccc3C2)n1 | 8.52
CCCc1[nH]n(C)c(=N)c1-c1ccc2c(c1)OCO2 | -51.5
CCN(C(=O)CN1CCC(c2n[nH]c(C3CC3)n2)CC1)C1CC1 | -2.07
O=S(=O)(Nc1c(F)cccc1N1CCCC1)c1cncc(F)c1 | 3.22
CC1(C)CN=C(N2CCN(CC3CCCCO3)CC2)S1 (stereo unspecified) | -1.61
CCn1nc(C)cc1C(=O)NCc1noc(C(C)(C)C)n1 | 8.7
CC(C)(C)C(=O)N1CCN(Cn2nccc2-c2cccnc2)CC1 | 8.27
CC(C)NC(=O)CC(C)NCc1cc(Cl)ccc1F (stereo unspecified) | -40
CNC(=O)Cn1cc(C#N)c(=O)c2cc(Br)ccc21 | 23.7
CCOc1cc(F)ccc1NS(=O)(=O)c1cc(C)c(C(=O)O)s1 | -10
CN1CCN(C)C2(CCN(C(=O)CC(F)(F)F)CC2)C1=O | 1.24
CCN1CC2(CC1=O)CN(C(=O)NC(C)C)CCN(C(=O)NC(C)C)C2 | -1.73
CC(C)n1nc(CN2CCCC2=O)c2c1CN(C(=O)c1ccno1)C2 | 3.39
CCOCc1nn(C)c2c1CN(CCO)CC2 | -103
Cc1ccc(N2CC[C@H](OCC3CC3)[C@@H]2Cc2ccncc2)nn1 | 8.13

Compound | cytotoxicity at 10 µM [%]
Cc1cnc(N2CCCC3(COCCN(c4nccs4)C3)C2)nc1 (stereo unspecified) | -112
O=C1CC(c2ccncc2)C2(CCN(Cc3nccs3)CC2)N1 (stereo unspecified) | 4.8
Cn1c(CN2CCN(c3cccnc3)CC2)cc2ccccc21 | 5.33
Cc1nn(C)cc1C(C)Nc1ncnc2sccc12 (stereo unspecified) | 14.1
CNc1ncc(C(=O)N2CCC3(CC2)Nc2ccccc2NC3=O)cn1 | 1.02
Cc1nc(N(C)C)nc(NCCc2cnccn2)c1C | -1.22
Cc1c(C2c3nc[nH]c3CCN2CCOCc2ccccc2)cnn1C (stereo unspecified) | 0.838
COc1cc2c(cc1C1CC(=O)NCc3nc(N(C)C)sc31)CCC2 (stereo unspecified) | 1.16
COc1ccccc1-n1nc(-c2ccco2)n(CC(=O)NC2CC2)c1=O | 0.355
COc1cccc(C(C(=O)O)N2CCCN(c3ccnc(C)c3)CC2)c1 (stereo unspecified) | 4.98
O=C(O)c1cc(-c2ccoc2)cc(S(=O)(=O)NCc2ccccn2)c1 | -47.6
CSc1nccc(N2CCCC(c3nccn3C(C)C)C2)n1 (stereo unspecified) | 7.72
O=C(NCc1c(F)cccc1Cl)c1cc(CN2CCCC(O)C2)on1 (stereo unspecified) | -44.9
Cc1cc(C)c2c(c1)NC(=O)C2CC(=O)O (stereo unspecified) | 9.13
c1ncc(-c2cn(CCSc3cnn[nH]3)nn2)cn1 | -41.7
Cc1ncsc1CCC(=O)NC1CCN(Cc2cccs2)CC1 | -3.09
N[C@H]1CN(CCOc2ccc(F)cc2)C[C@@H]1C1CC1 | -1.93
COCCN(CC1CCCO1)C(=O)CCNC(=O)c1ccccc1F (stereo unspecified) | -41.7
CCC(=O)c1ccc(OCC(=O)NC(C)Cc2cc(C)n[nH]2)cc1 (stereo unspecified) | -39.7
Cn1ncc(N2CCN(Cc3ccc(S(C)(=O)=O)cc3)CC2)cc1=O | -1.44
Cc1ccc(CCNc2ncc(C)c(-c3ccnn3C)n2)s1 | 9.68
Cc1nc(N(C)C)ncc1C(=O)N[C@@H]1CCc2ccccc21 | 5.77
COCc1nc(CN2C(=O)OC[C@@H]2C(C)C)no1 | -12.4

Compound | cytotoxicity at 10 µM [%]
CN(C)CCN(C)C[C@@H]1CN(C(=O)NC2CCCC2)C[C@@H]1CO | 1.35
COC(=O)N1CCN(C(=O)c2ccc(C)c(N3CCNC3=O)c2)CC1 | 3.76
CC(c1cccnc1)N(C)Cc1cc2cc3c(cc2[nH]c1=O)OCO3 (stereo unspecified) | 9.27
CC(C)CC(O)C1CCN(C(=O)c2ccc(C(C)C)[nH]c2=O)CC1 (stereo unspecified) | 3.25
Cc1ccsc1CN1CC2(CCN(C(=O)C3CC3)CC2)CC1C(=O)O (stereo unspecified) | 3.24
CNC(=O)c1noc(CN2CC[C@](C)(O)[C@H](C)C2)n1 | -37.5
COc1cc(C)c(C)cc1S(=O)(=O)N(C)CC(=O)Nc1ccon1 | 2.74
COc1ccc2cc(C(=O)N3CC[C@H](CO)[C@H](O)C3)n(C)c2c1 | -7.03
O=C(c1cnc(Nc2ccccc2)nc1)N1CCS(=O)(=O)CC1 | -1.01
O=C1CCC(CCC(=O)N2CCCC2c2nccs2)=NN1 (stereo unspecified) | 4.06
COc1cccc(C)c1C(=O)N1CCc2ncnc(NCCO)c2CC1 | 5.69
O=C1CC(c2cccs2)c2snc(C(=O)O)c2N1 (stereo unspecified) | -11.1
Cc1ccc(CNC(=O)Nc2nncs2)cn1 | -9.12
Cc1ccc(-c2nc(CN3CCN(CCO)CC3)co2)cc1 | -23.7
CCC(=O)N1CCN(C(=O)Cn2cccn2)CC1 | 0.661
CC(C)N1CCN(C(=O)Nc2cnc3c(cnn3C(C)C)c2)CC1 | 6.23
O=C(Cn1nc(-c2ccc(F)cc2)oc1=O)NCCc1ccccc1 | -13.5
Cc1cc(C2CCCN2Cc2nc3c(cnn3C)c(=O)[nH]2)on1 (stereo unspecified) | -10.7
Cc1nn(C)c(C)c1CCC(=O)N1CCCC(n2cncn2)C1 (stereo unspecified) | -1.4
Cc1ccc(-c2nc(CCNC(=O)NCC(C)(C)C(N)=O)co2)cc1 | -10.1
Cc1nn(C)c(N(C)C)c1CNCc1ccccc1Cn1ccnc1 | -15.3
Cc1ccccc1OCCN1CCn2c(C)nnc2C1 | -2.78
Cc1ccc(C(=O)N2CCC(c3n[nH]c(C4CC4)n3)CC2)cc1F | -5.5

Compound | cytotoxicity at 10 µM [%]
Cc1nc(CN(C)C2CCN(CCCOc3ccccc3C)C2)no1 (stereo unspecified) | 2.24
Cc1ncsc1CNc1cc(N2CCCC2CO)ncn1 (stereo unspecified) | -12.5
CCn1ccnc1CN1CCCN(C(=O)Cc2ccc(F)cc2)CC1 | -15.8
CC(C)c1nc2c(n1C)CCN(CC(=O)Nc1ccnn1C(C)C)C2 | -1.3
Cn1ccnc1C1(O)CCN(C(=O)CCc2ccccc2)CC1 | 1.37
c1cc2c(cc1C1(CNC3=NCCN3)CCCC1)OCCO2 | 11
c1ccc(CN2C[C@H]3CCC[C@@]3(COCC3CC3)C2)nc1 | 1.55
c1cnc(-c2noc(C3CN(Cc4ccc5c(c4)CCO5)C3)n2)nc1 | 0.488
c1cc(CN2CC[C@@H]3CN(c4cnccn4)C[C@@H]3C2)ccn1 | -119
Cn1cccc1C(=O)N1CC[C@H]2[C@H]1CCN2CC1CCOCC1 | -4.81
Fc1ccccc1CN1C[C@@H]2CN(Cc3cccnc3)CCO[C@@H]2C1 | 9.2
Cc1nn(C)c(N(C)C)c1CNC1CCc2cc(F)ccc21 (stereo unspecified) | -15.4
Cn1ccc(C(=O)N2C[C@@H]3CN(CC4CC4)CCO[C@@H]3C2)n1 | 14.9
O=C(NCc1cccnc1)c1nc2c(s1)CCCN2C(=O)C1CC1 | -93
Cc1nc(CN2CCc3ncnc(-c4ccncc4)c3CC2)cs1 | -70
Cc1ccc(-c2n[nH]cc2CNCC2CCN(CC(F)(F)F)C2)o1 (stereo unspecified) | 6.99
O=C1COC2(CCN(CC3CCOCC3)CC2)CN1Cc1ccccn1 | -2.76
O=C([C@@H]1CSCN1)N1CCC2(CC1)CNCc1ccccc12 | -2.08
C1CC(CN2C[C@@H]3CC[C@H]2CN(Cc2nnc(C4CC4)o2)C3)C1 | 1.19
